According to ChEMBL document CHEMBL4270523, “A comparative study of non-native N-acyl l-homoserine lactone analogs in two Pseudomonas aeruginosa quorum sensing receptors that share a common native ligand yet inversely regulate virulence” (Bioorg Med Chem, 2018):
pEC50, pIC50: −log10 of the molar value.

Assays:
[1] = biological target: T1, Transcriptional activator protein LasR (Pseudomonas aeruginosa (strain ATCC 15692 / PAO1 / 1C / PRS 101 / LMG12228), UniProt P25084); experiment: (§1) Agonist activity at Pseudomonas aeruginosa LasR expressed in Escherichia coli JLD271 harboring LasR expression plasmid pJN105L and lasI-lacZ transcriptional fusion reporter pSC11-L measured after 35 mins by Miller-type beta-galactosidase reporter gene assay
T1 sequence (P25084 whole entry): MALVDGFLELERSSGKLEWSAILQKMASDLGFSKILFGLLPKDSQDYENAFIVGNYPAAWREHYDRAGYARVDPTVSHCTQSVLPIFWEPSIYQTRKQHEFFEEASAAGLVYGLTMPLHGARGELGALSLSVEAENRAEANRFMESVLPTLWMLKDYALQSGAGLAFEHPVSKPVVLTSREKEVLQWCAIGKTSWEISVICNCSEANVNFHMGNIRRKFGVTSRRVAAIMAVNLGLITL
Method in brief: (§2)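 E. coli JLD271 (ΔsdiA) reporter cells grown in LB at 37 °C. Miller-type β-galactosidase assay with CPRG or ONPG substrate; growth read as OD600. Compounds tested from 1 pM to 100 μM. Activity is expressed relative to 100 μM OdDHL. EC50 taken from dose–response curves. Maximum activation has error ±10%.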

[2] = biological target: T2, PhzR (Pseudomonas aeruginosa, UniProt Q9RMS5); experiment: (§3) Agonist activity at Pseudomonas aeruginosa QscR expressed in Escherichia coli JLD271 harboring QscR expression plasmid pJN105Q and pPA1897-lacZ transcriptional fusion reporter pSC11-Q measured after 35 mins by Miller-type beta-galactosidase reporter gene assay; method in brief: as §2
T2 sequence (Q9RMS5 whole entry): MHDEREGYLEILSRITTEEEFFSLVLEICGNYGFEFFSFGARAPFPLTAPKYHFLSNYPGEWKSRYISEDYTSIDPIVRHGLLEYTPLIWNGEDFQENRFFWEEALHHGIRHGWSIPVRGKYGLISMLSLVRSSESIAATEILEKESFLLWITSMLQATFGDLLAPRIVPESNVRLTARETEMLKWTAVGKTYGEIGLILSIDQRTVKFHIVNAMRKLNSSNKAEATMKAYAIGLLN

[3] = biological target: T3, PhzR (Pseudomonas aeruginosa) (UniProt Q9RMS5); experiment: Agonist activity at Pseudomonas aeruginosa QscR expressed in Escherichia coli JLD271 harboring QscR expression plasmid pJN105Q and pPA1897-lacZ transcriptional fusion reporter pSC11-Q measured after 35 mins by Miller-type beta-galactosidase reporter gene assay relative to OdDHL
T3 sequence (whole entry): T2 sequence (Q9RMS5 whole entry)
Method in brief: as §2, with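 “curves. Run in triplicate, n ≥ 3 trials; 95% CIs from SEM.” for “curves.”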

[4] = biological target: T4, Transcriptional activator protein LasR (Pseudomonas aeruginosa (strain ATCC 15692 / PAO1 / 1C / PRS 101 / LMG12228)) (UniProt P25084); experiment: Agonist activity at Pseudomonas aeruginosa LasR expressed in Escherichia coli JLD271 harboring LasR expression plasmid pJN105L and lasI-lacZ transcriptional fusion reporter pSC11-L measured after 35 mins by Miller-type beta-galactosidase reporter gene assay relative to OdDHL
T4 sequence (whole entry): T1 sequence (P25084 whole entry)
Method in brief: as §2, with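 “curves. Run in triplicate, n ≥ 3 trials; 95% CIs from SEM.” for “curves.”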

[5] = biological target: T3, PhzR (Pseudomonas aeruginosa); experiment: as §3, with “Antagonist” for “Agonist”, “using ONPG as substrate assessed as inhibition of OdDHL-induced receptor activation” for “measured”, “4 hrs” for “35 mins”; conditions: concentration not given here
[6] = biological target: T2, PhzR; experiment: as above
[7] = biological target: T4, Transcriptional activator protein LasR (Pseudomonas aeruginosa (strain ATCC 15692 / PAO1 / 1C / PRS 101 / LMG12228)); experiment: as §1, with “Antagonist” for “Agonist”, “assessed as inhibition of OdDHL-induced receptor activation” for “measured”, “4 hrs” for “35 mins”; conditions: concentration not given here
[8] = biological target: T1, Transcriptional activator protein LasR; experiment: as above

Compound | pEC50 [1] | pEC50 [2] | Activity [3] [%] | Activity [4] [%] | inhibition [5] [%] | pIC50 [6] | inhibition [7] [%] | pIC50 [8]
CCCCCCCCCC(=O)CC(=O)N[C@H]1CCCC1=O | 7.83 | 6.08 | 77 | 110 |  |  |  | 
CCCCCCCCCC(=O)CC(=O)NCC1CCCO1 (stereo not given) | 6.59 |  | 3.2 | 96 | 59 | < 3.60 |  | 
CCCCCCCCCC(=O)CC(=O)O[C@H]1CCOC1=O |  |  | 37 | 27 | 23 | < 3.60 | 53 | < 3.60
CCCCCCCCCC(=O)CC(=O)NC1CCCC1 | 6.79 | 6.44 | 100 | 88 |  |  |  | 
CCCCCCCCCC(=O)CC(=O)N[C@@H]1CCOC1=O |  |  | 110 | 99 |  |  |  | 
CCCCCCCCCC(=O)CC(=O)N[C@H]1CCOC1 | 6.04 | 6.09 | 74 | 81 |  |  |  | 
CCCCCCCCCC(=O)CC(=O)N[C@H]1CCNC1=O | 7.53 | 5.48 | 56 | 110 |  |  |  | 
CCCCCCCCCC(=O)CC(=O)N[C@H]1CCSC1=O | 8.81 | 7.09 | 110 | 100 |  |  |  | 
CCCCCCCCCC(=O)CC(=O)N[C@H]1CCO[C@@H]1O | 5.73 | 5.46 | 110 | 96 |  |  |  | 
CCCCCCCCCCCS(=O)(=O)N[C@H]1CCOC1=O |  | 5.80 | 72 | 6.4 |  |  |  | 
